The values below come from PubChem BioAssay.

Calls of active or inactive are those of the source.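 Rule for the calls, unless noted: active = viability at or below 30% in both replicate assays; inconclusive = viability at or below 30% in just one of the two assays; inactive = the rest.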

The term viability denotes a read-out of living cells in per cent, often relative to untreated cells. In general, inhibition refers to the drop in the measured response relative to a control, in per cent.

Assay [1] is described as follows: reduced viability of SK-BR-3 breast cancer cells – cell-based, 24 h, human, pilot screen (AID 572;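 active = viability at or below 10% of carrier control in both of two separate runs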;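 note: compound exposure lasted between 18 and 24 h rather than exactly 24 h; 100% = carrier-treated control wells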). The note with it: SK-BR-3 viability, CellTiter-Glo luminescence, at 10 µM, stronger effect = lower value.
Assay [2] is described as follows: HUVEC growth inhibition – cell-based, human, primary screen (AID 575).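 Note: 100% = median of untreated cell wells with 0.1% DMSO on each plate.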 The note with it: HUVEC proliferation, CellTiter-Glo luminescence, 72 h; at 10 µM; stronger effect = lower value. Summed up:
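System – primary HUVEC, no more than 12 passages · Medium – Low-serum (2% FBS) EBM, supplemented · Times – 72 h exposure, 37 °C, 5% CO2, 30 min RT equilibration · Measured by – luminescent ATP assay · Read-out – % viability relative to median vehicle-well signal on each plate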
For orientation: Cellular ATP, detected with luciferase, serves as a proxy for viable cell number.

Assay [3] in a line: MRP1 drug-resistance reversers in H69AR cells – cell-based, doxorubicin co-treatment, pilot screen (AID 601;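 active = viability loss from added drug above about 55%, and viability with drug at most 40%, in both replicates, limit read from the data, passing the limit was not always enough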). The note with it: CellTiter-Glo, 72 h, at 10 µM; for differential viability (reversal): stronger effect = higher value.
Assay [4] in a line: yeast transport mutant growth inhibition pilot in 384-well plates, post-Golgi transport modulator project (AID 636; in the data active = inhibition above about 31%). The note with it: absorbance 615 nm, about 18 h, stronger effect = higher value.
A short description of assay [5]: growth suppression of yeast trafficking mutant, preliminary HTS, modulators of trafficking downstream of Golgi apparatus project, 1536-format plate, OD 615 nm (AID 637; in the data active = inhibition above about 30%). The note with it: yeast transport mutant growth, absorbance 615 nm, 18 h; stronger effect = higher value.
Setting [6] is: H69AR cells + 2 uM doxorubicin, measured here: viability with 2 uM doxorubicin, stronger effect = lower value.
Where [7] appears, read: H69AR cells, compound alone cytotoxicity.

As to `N#Cc1cc2ccc(N3CCOCC3)cc2cc1C#N`, the viability in assay [1] was 85% (inactive); in assay [2], 4.27% (active); in assay [3] (setting [6]), 76.9%; in assay [3] (setting [7]), 43.4%. Moreover, the differential viability (reversal) in assay [3] (H69AR cells + 2 uM doxorubicin) is -33.5% (inactive). The inhibition in assay [4] was -0.91% (inactive); in assay [5] it was -3% (inactive).

As for `CN(C)c1ccc(O)c2c1CC1CC3[C@@H](N(C)C)C(=O)C(C(N)=O)=C(O)[C@]3(O)C(=O)C1=C2O` (stereo partly specified), the viability was 92% (inactive) in assay [1], 92.6% (inactive) in assay [2], 39.2% in assay [3] (setting [6]) and 32.7% in assay [3] (setting [7]). Further, the differential viability (reversal) in assay [3] (H69AR cells + 2 uM doxorubicin) was -6.56% (inactive). Besides, the inhibition in assay [4] is 2.73% (inactive); in assay [5], 29.7% (inactive).

`C=C1[C@@H](C)C2[C@H](Cc3ccccc3)NC(=O)[C@]23OC(=O)CC[C@H](O)CCC[C@H](C)C/C=C/[C@H]3[C@@H]1O` (stereo partly specified): the viability in assay [1] is 95% (inactive); in assay [2], 13.1% (active); in assay [3] (setting [6]), 48.2%; in assay [3] (setting [7]), 31.9%. Besides, the differential viability (reversal) in assay [3] (H69AR cells + 2 uM doxorubicin) is -16.3% (inactive). Also, the inhibition is -0.26% (inactive) in assay [4] and 0.67% (inactive) in assay [5].

As for `N#Cc1c(N2CCCC2)nc(N)c2c(N)nc(N3CCCC3)cc12`, the viability in assay [1] was 82% (inactive); in assay [2], 68.2% (inactive); in assay [3] (setting [6]), 75.2%; in assay [3] (setting [7]) it was 46.3%. Further, the differential viability (reversal) in assay [3] (H69AR cells + 2 uM doxorubicin) is -29% (inactive). Also, the inhibition in assay [4] was -0.13% (inactive); in assay [5] it was -2.3% (inactive).

For the molecule `O=C(/C=C/c1ccccc1)c1ccccc1`, the viability in assay [1] is 107% (inactive); in assay [2], 50.2% (inactive); in assay [3] (setting [6]), 4.56%; in assay [3] (setting [7]), 2.06%. Besides, in assay [3] (H69AR cells + 2 uM doxorubicin), the differential viability (reversal) is -2.5% (inactive). Moreover, the figures for the inhibition in assay [4] and in assay [5] were 1.95% (inactive) and 0.67% (inactive), respectively.

Take `COC(=O)c1ccc(CSc2ncnc3c2nnn3-c2ccc(OC)cc2)o1`: the viability in assay [1] is 87.5% (inactive); in assay [2] it was 88% (inactive); in assay [3] (setting [6]) it was 71.6%; in assay [3] (setting [7]) it was 60.9%. For the same molecule, the differential viability (reversal) in assay [3] (H69AR cells + 2 uM doxorubicin) is -10.7% (inactive). For the same molecule, the inhibition was -1.97% (inactive) in assay [4] and 6.07% (inactive) in assay [5].

With `COC(=O)Nc1nc2ccc(C(=O)c3ccccc3)cc2[nH]1`, the viability in assay [1] was 109% (inactive); in assay [2] it was 44.3% (inactive); in assay [3] (setting [6]), 73.4%; in assay [3] (setting [7]), 26.1%. Further, the differential viability (reversal) in assay [3] (H69AR cells + 2 uM doxorubicin) was -47.3% (inactive). Besides, the inhibition in assay [4] is 42.3% (active); in assay [5], 90.2% (active).

Consider `CN(C)CCCN1c2ccccc2Sc2ccc(Cl)cc21`, for which the viability in assay [1] is 71% (inactive); in assay [2] it was 2.62% (active); in assay [3] (setting [6]), 28.3%; in assay [3] (setting [7]) it was 1.67%. In addition, the differential viability (reversal) in assay [3] (H69AR cells + 2 uM doxorubicin) is -26.7% (inactive). Moreover, the inhibition in assay [4] is -0.91% (inactive); in assay [5], 7.17% (inactive).

For `COc1ccc(CCn2c(=N)c(C(=O)NCc3ccco3)cc3c(=O)n4ccccc4nc32)cc1`, the viability in assay [1] is 73% (inactive); in assay [2], 57.9% (inactive); in assay [3] (setting [6]), 64.5%; in assay [3] (setting [7]) it was 56.1%. The differential viability (reversal) in assay [3] (H69AR cells + 2 uM doxorubicin) is -8.4% (inactive). The inhibition in assay [4] is -6.76% (inactive); in assay [5], -8.33% (inactive).

On to `CCOC(=O)N1CCN(CC(=O)Nc2cc(C)nn2-c2nc3ccccc3s2)CC1`, for which the viability in assay [1] is 74% (inactive); in assay [2], 57% (inactive); in assay [3] (setting [6]), 39.2%; in assay [3] (setting [7]), 37.7%. In addition, the differential viability (reversal) in assay [3] (H69AR cells + 2 uM doxorubicin) was -1.56% (inactive). Besides, the figures for the inhibition in assay [4] and in assay [5] were -0.39% (inactive) and 2.46% (inactive), respectively.

`O=C(Nc1ccccc1-c1nc2ccccc2o1)c1ccc2c(c1)OCCO2`: the viability in assay [1] was 112% (inactive); in assay [2], 66.7% (inactive); in assay [3] (setting [6]), 48.4%; in assay [3] (setting [7]) it was 35.7%. Moreover, in assay [3] (H69AR cells + 2 uM doxorubicin), the differential viability (reversal) was -12.7% (inactive). The inhibition in assay [4] was -3.64% (inactive); in assay [5] it was -4.44% (inactive).

On to `Cc1cccc(OCC(=O)Nc2cc(C)ccc2O)c1`, for which the viability was 105% (inactive) in assay [1], 75.3% (inactive) in assay [2], 51.4% in assay [3] (setting [6]) and 37.4% in assay [3] (setting [7]). Also, the differential viability (reversal) in assay [3] (H69AR cells + 2 uM doxorubicin) was -14% (inactive). The inhibition in assay [4] was -6.16% (inactive); in assay [5] it was 0.18% (inactive).

Take `COc1ccc(CSCCN)cc1Cl`: the viability was 113% (inactive) in assay [1], 105% (inactive) in assay [2], 57.5% in assay [3] (setting [6]) and 39.2% in assay [3] (setting [7]). Further, the differential viability (reversal) in assay [3] (H69AR cells + 2 uM doxorubicin) was -18.3% (inactive). Also, the inhibition was -7.33% (inactive) in assay [4] and -2% (inactive) in assay [5].

Regarding `C/C=C(/C(=C/C)c1ccc(O)cc1)c1ccc(O)cc1`, the viability was 123% (inactive) in assay [1], 54.9% (inactive) in assay [2], 85.2% in assay [3] (setting [6]) and 27.6% in assay [3] (setting [7]). Further, the differential viability (reversal) in assay [3] (H69AR cells + 2 uM doxorubicin) is -57.5% (inactive). Moreover, the inhibition was 0.65% (inactive) in assay [4] and 25% (inactive) in assay [5].

In the case of `C=CCSc1nnc2n(CCc3ccccc3)c(=O)c3c4c(sc3n12)COC(C)(C)C4`, the viability in assay [1] was 124% (inactive); in assay [2], 72.5% (inactive); in assay [3] (setting [6]) it was 13.8%; in assay [3] (setting [7]), 47%. Besides, in assay [3] (H69AR cells + 2 uM doxorubicin), the differential viability (reversal) is 33.1% (inactive). Further, the inhibition in assay [4] was -4.38% (inactive); in assay [5], 1.13% (inactive).

Regarding `Cc1ccc(Cn2c(=N)c(C(=O)NCc3ccco3)cc3c(=O)n4ccccc4nc32)cc1`, the viability in assay [1] was 78% (inactive); in assay [2] it was 96.1% (inactive); in assay [3] (setting [6]), 47.4%; in assay [3] (setting [7]), 47.1%. The differential viability (reversal) in assay [3] (H69AR cells + 2 uM doxorubicin) is -0.275% (inactive). Besides, the figures for the inhibition in assay [4] and in assay [5] were -5.81% (inactive) and -4.36% (inactive), respectively.

In the case of `N#C/C(=C\c1ccc(O)c(O)c1)C(=O)NCCCc1ccccc1`, the viability was 88% (inactive) in assay [1], 43.4% (inactive) in assay [2], 78% in assay [3] (setting [6]) and 44.6% in assay [3] (setting [7]). Also, in assay [3] (H69AR cells + 2 uM doxorubicin), the differential viability (reversal) was -33.4% (inactive). Besides, the inhibition in assay [4] is 1.04% (inactive); in assay [5], 5.5% (inactive).

Take `C=C(C)C1Cc2c(C)nn(-c3nc(C)cc(C)n3)c2C1` (stereo unspecified): the viability in assay [1] is 105% (inactive); in assay [2], 71.7% (inactive); in assay [3] (setting [6]) it was 73.7%; in assay [3] (setting [7]), 52.3%. Further, the differential viability (reversal) in assay [3] (H69AR cells + 2 uM doxorubicin) is -21.4% (inactive). The inhibition in assay [4] was -6.58% (inactive); in assay [5], 13.4% (inactive).

Take `COc1cc2c(cc1NC(=O)CSc1nnc(Cc3cccs3)n1C)oc1ccccc12`: the viability in assay [1] is 74% (inactive); in assay [2] it was 54.4% (inactive); in assay [3] (setting [6]) it was 59.9%; in assay [3] (setting [7]), 47.8%. For the same molecule, in assay [3] (H69AR cells + 2 uM doxorubicin), the differential viability (reversal) is -12.1% (inactive). Further, the results for the inhibition in assay [4] and in assay [5] were 11.5% (inactive) and 4.36% (inactive), respectively.

Take `CC(=O)[C@H]1CC[C@H]2[C@@H]3CCC4=CC(=O)CC[C@]4(C)[C@H]3CC[C@]12C`: the viability is 93% (inactive) in assay [1], 49.4% (inactive) in assay [2], 50.5% in assay [3] (setting [6]) and 47.2% in assay [3] (setting [7]). Moreover, the differential viability (reversal) in assay [3] (H69AR cells + 2 uM doxorubicin) was -3.29% (inactive). Further, the values for the inhibition in assay [4] and in assay [5] were 5.06% (inactive) and -1% (inactive), respectively.

As to `COC(=O)C1=C(C)NC(C)=C(C(=O)OC)C1c1ccccc1[N+](=O)[O-]`, the viability was 91% (inactive) in assay [1], 46.7% (inactive) in assay [2], 2.41% in assay [3] (setting [6]) and 14.3% in assay [3] (setting [7]). Further, the differential viability (reversal) in assay [3] (H69AR cells + 2 uM doxorubicin) was 11.9% (inactive). In addition, the values for the inhibition in assay [4] and in assay [5] were 1.04% (inactive) and -2.67% (inactive), respectively.

On to `COc1ccccc1NC(=O)C1=C(C)NC(SCC(=O)c2ccc(C)cc2)=C(C#N)C1c1ccco1` (stereo unspecified), for which the viability was 81% (inactive) in assay [1], 72.5% (inactive) in assay [2], 16.8% in assay [3] (setting [6]) and 17.6% in assay [3] (setting [7]). Further, the differential viability (reversal) in assay [3] (H69AR cells + 2 uM doxorubicin) was 0.78% (inactive). Besides, the inhibition in assay [4] was 1.1% (inactive); in assay [5], -3.64% (inactive).

For `O=C(c1cc2nc(-c3ccco3)cc(C(F)(F)F)n2n1)N1CCN(c2ccccn2)CC1`, the viability in assay [1] is 101% (inactive); in assay [2], 66.5% (inactive); in assay [3] (setting [6]), 66.1%; in assay [3] (setting [7]), 54.3%. The differential viability (reversal) in assay [3] (H69AR cells + 2 uM doxorubicin) was -11.9% (inactive). For the same molecule, the inhibition in assay [4] was -3.2% (inactive); in assay [5] it was 0.18% (inactive).
